The values that follow come from ChEMBL document CHEMBL4138225, “Development of novel anti-filarial agents using carbamo(dithioperoxo)thioate derivatives” (Eur J Med Chem, 2018).

The term LC50 denotes the concentration that kills 50% of the test population. Read a low LC50 as greater toxicity. A word on the IC50: it is the concentration that gives 50% inhibition. As usually defined, the MIC is the lowest concentration found to suppress growth.

Values after ≈ are worked out from the molar mass of the structure shown. Active and inactive are the calls of the source. No cut-off for these calls is given here.

The test system of data set [1] is Setaria cervi. Put plainly: Antifilarial activity against Setaria cervi microfilariae after 24 hrs by MTT assay. It is filed as functional. The essentials: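 Bovine S. cervi microfilariae incubated with compounds (DMSO-dissolved) in RPMI-1640 + 10% FBS, 5% CO2, 24 h. Worms washed in PBS; ~1×10^3 suspended in 0.3 ml MTT 0.25 mg/ml, 37 °C 2 h in dark. Formazan dissolved in DMSO, absorbance at 595 nm. Percent inhibition computed; LC50 fitted; ≥4 repeats, mean ± SE.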

Data set [2] relates to Setaria cervi. Put plainly: Antifilarial activity against Setaria cervi microfilariae assessed as reduction in worm movement measured every 6 hrs up to 24 hrs by microscopy. It is filed as functional, organism-based. The essentials: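 About 1×10^5 S. cervi mf per well in RPMI-1640 with 10% FBS at 5% CO2, given a dose series. Motility checked by microscope every 6 h up to 24 h and scored 4 (highly motile) down to 0 (dead). IC50 and MIC calculated from scores; three experiments in triplicate, mean ± SE.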

The test system of data set [3] is Setaria cervi. The data set is described as follows: Antifilarial activity against Setaria cervi adult after 24 hrs by MTT assay. Type of data set: functional, organism-based. Put shortly:
(§1)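 S. cervi mf or adults cultured in RPMI-1640 with 10% FBS, 5% CO2, 24 h with compounds dissolved in DMSO. Worms washed in PBS, ~1×10^3 put in 0.25 mg/ml MTT for 2 h at 37 °C in the dark. Formazan dissolved in DMSO, A595. Percent inhibition computed, LC50 fitted; at least four repeats, mean ± SE.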
For orientation: Tetrazolium assays rely on reduction of a dye to a coloured formazan, in cell work by metabolically active cells.

Data set [4] concerns Setaria cervi. The data set is described as follows: Induction of chromatin condensation in Setaria cervi microfilariae by Hoechst 33342 staining-based […] microscopic analysis. It is filed as functional, organism-based. The essentials: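 Treated mf washed in PBS (pH 7.2), fixed in paraformaldehyde and stained 5 min with 1 mg/mL Hoechst 33342. Mounted on poly-L-lysine slides and imaged by fluorescence microscopy at […].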

The subject of data set [5] is Setaria cervi. Put plainly: Antifilarial activity against Setaria cervi oocytes after 24 hrs by MTT assay. Type of data set: functional, organism-based.
Data set [6] concerns Setaria cervi. The data set is described as follows: Antifilarial activity against Setaria cervi microfilariae after 3 hrs by trypan blue exclusion assay. Type of data set: functional, organism-based. Put shortly:
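After treatment, the culture was mixed and 100 μL holding parasites moved into fresh medium and put back in the CO2 incubator. Viability read by trypan blue staining, dead worms blue. Viability % = live / total microfilariae.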

Data set [7] deals with Setaria cervi. The data set is described as follows: Antifilarial activity against Setaria cervi adult after 3 hrs by trypan blue exclusion assay. It is filed as functional, organism-based.
The subject of data set [8] is Setaria cervi. The data set is described as follows: Antifilarial activity against Setaria cervi microfilaria forms after 24 hrs by MTT assay. It is filed as functional, organism-based. Put shortly:
as §1

In data set [9] the test system is Setaria cervi. Put plainly: Antifilarial activity against Setaria cervi microfilariae after 3 hrs.
For data set [10], the system named is Setaria cervi. Put plainly: Induction of reactive oxygen species generation in Setaria cervi microfilariae at 1 to 10 uM by NBT assay. Type of data set: functional, organism-based. The essentials:
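Treated mf or adults pelleted at 7500 rpm, washed in PBS (50 mM, pH 7.0), then incubated in 2% NBT for 2 h at 37 °C. Washed in PBS and methanol, formazan dissolved in 2M KOH/DMSO for 10–15 min at room temperature, absorbance read at 620 nm.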

Data set [11] is described as follows: Selectivity ratio of IC50 for human WI38 cells to IC50 for Setaria cervi microfilariae. It is filed as toxicity. Particulars: read-out: Ratio IC50.
The subject of another data set is WI-38. The data set is described as follows: Cytotoxicity against human WI38 cells after 24 hrs by MTT assay. It is filed as cell-based. Particulars: WI-38, 24 h. Put shortly:
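WI-38 normal human lung fibroblasts, 2.0×10^4 per well, grown 24 h, then treated 24 h at 0–50 µg/mL. MTT 0.5 mg/mL added in phenol red-free RPMI with 5% FBS, 4 h at 37 °C, 5% CO2. Formazan dissolved in DMSO, A570.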

For `S=C(SSc1ccccn1)N1CCOCC1`, in the data set with Setaria cervi [1], the LC50 was found to be 191 µg/mL (≈ 700 µM). Also, in the data set on Setaria cervi [2], the IC50 stood at 47.7 µg/mL (≈ 175 µM) and the MIC was 15.9 µg/mL (≈ 58.3 µM).

In the data set with Setaria cervi [1], `Cc1ccc(SSC(=S)N2CCC(Cc3ccccc3)CC2)cc1` yielded an LC50 of 22.5 µg/mL (≈ 60.3 µM). Moreover, in the data set with Setaria cervi [2], the IC50 worked out at 19.6 µg/mL (≈ 52.6 µM) and the MIC was found to be 1.22 µg/mL (≈ 3.27 µM).

In the data set on Setaria cervi [1], `S=C(SSc1cccc2ccccc12)N1CCOCC1` displayed an LC50 of 88.9 µg/mL (≈ 277 µM). Moreover, in the data set on Setaria cervi [2], the IC50 is 22.2 µg/mL (≈ 69.1 µM) and the MIC is 7.41 µg/mL (≈ 23 µM).

`S=C(SSc1ncccn1)N1CCC(Cc2ccccc2)CC1` showed an LC50 in the data set with Setaria cervi [1] of 240 µg/mL (≈ 663 µM). For the same compound, in the data set on Setaria cervi [2], the IC50 is 59.9 µg/mL (≈ 166 µM) and the MIC worked out at 20 µg/mL (≈ 55.2 µM).

With `COc1ccc(SSC(=S)N2CCCCC2)cc1`, the Activity result in the data set with Setaria cervi [3], with Setaria cervi [6], in the data set on Setaria cervi [1] and with Setaria cervi [7] was “Dose-dependent effect” each time. Besides, the result with Setaria cervi [4], in the data set with Setaria cervi [5] and with Setaria cervi [8] was Active. Besides, the LC50 with Setaria cervi [1] stood at 6.94 µg/mL (≈ 23.2 µM). In addition, the IC50 with Setaria cervi [2] and in the data set with Setaria cervi [9] was 4.61 µg/mL (≈ 15.4 µM) in each case. Besides, the MIC in the data set on Setaria cervi [2] came out at 2.3 µg/mL (≈ 7.68 µM).

In the case of `S=C(SSc1ccccn1)N1CCc2ccccc2C1`, the median lethal concentration (LC50) with Setaria cervi [1] stood at 99.2 µg/mL (≈ 311 µM). Besides, in the data set with Setaria cervi [2], the IC50 was determined as 24.8 µg/mL (≈ 77.8 µM) and the MIC is 8.26 µg/mL (≈ 25.9 µM).

`S=C(SSc1cccc2ccccc12)N1CCCCC1`: the Activity entry with Setaria cervi [3], in the data set on Setaria cervi [6], with Setaria cervi [1] and with Setaria cervi [7] was “Dose-dependent effect” throughout. Moreover, the outcome with Setaria cervi [10], in the data set with Setaria cervi [4], with Setaria cervi [5] and with Setaria cervi [8] was Active. The compound also gave an LC50 with Setaria cervi [1] of 6.49 µg/mL (≈ 20.3 µM). Also, the IC50 in the data set with Setaria cervi [2] and with Setaria cervi [9] was 2.15 µg/mL (≈ 6.73 µM) throughout. In addition, the MIC in the data set with Setaria cervi [2] worked out at 0.583 µg/mL (≈ 1.82 µM).

The compound `COc1ccc(SSC(=S)N2CCOCC2)cc1` registered an LC50 in the data set with Setaria cervi [1] of 80.3 µg/mL (≈ 266 µM). In the data set on Setaria cervi [2], the IC50 was 20.1 µg/mL (≈ 66.6 µM) and the MIC was determined as 6.69 µg/mL (≈ 22.2 µM).

`S=C(SSc1cccc2ccccc12)N1CCC(Cc2ccccc2)CC1` returned an LC50 in the data set with Setaria cervi [1] of 243 µg/mL (≈ 593 µM). Further, in the data set on Setaria cervi [2], the IC50 turned out to be 60.7 µg/mL (≈ 148 µM) and the MIC turned out to be 20.2 µg/mL (≈ 49.4 µM).

Regarding `S=C(SSc1ncccn1)N1CCc2ccccc2C1`, the LC50 in the data set with Setaria cervi [1] turned out to be 124 µg/mL (≈ 389 µM). Besides, in the data set on Setaria cervi [2], the IC50 is 31.1 µg/mL (≈ 97.3 µM) and the MIC turned out to be 10.4 µg/mL (≈ 32.4 µM).

As to `COc1ccc(SSC(=S)N2CCC(Cc3ccccc3)CC2)cc1`, the LC50 with Setaria cervi [1] was determined as 248 µg/mL (≈ 638 µM). In the data set on Setaria cervi [2], the IC50 amounted to 62.1 µg/mL (≈ 159 µM) and the MIC was 20.7 µg/mL (≈ 53.1 µM).

With `Cc1ccc(SSC(=S)N2CCOCC2)cc1`, the LC50 with Setaria cervi [1] was 79.6 µg/mL (≈ 279 µM). In the data set with Setaria cervi [2], the IC50 is 19.9 µg/mL (≈ 69.7 µM) and the MIC stood at 6.63 µg/mL (≈ 23.2 µM).

In the data set on Setaria cervi [1], `COc1ccc(SSC(=S)N2CCCC2)cc1` came in with an LC50 of 97 µg/mL (≈ 340 µM). In the data set with Setaria cervi [2], the IC50 amounted to 24.2 µg/mL (≈ 85 µM) and the MIC worked out at 8.08 µg/mL (≈ 28.3 µM).

In the case of `S=C(SSc1ccccn1)N1CCC(Cc2ccccc2)CC1`, the LC50 in the data set on Setaria cervi [1] was 237 µg/mL (≈ 656 µM). Besides, in the data set on Setaria cervi [2], the IC50 turned out to be 59.1 µg/mL (≈ 164 µM) and the MIC came out at 19.7 µg/mL (≈ 54.7 µM).

`Cc1ccc(SSC(=S)N2CCc3ccccc3C2)cc1`: the LC50 with Setaria cervi [1] was determined as 128 µg/mL (≈ 388 µM). In the data set with Setaria cervi [2], the IC50 was 32.1 µg/mL (≈ 96.9 µM) and the MIC came out at 10.7 µg/mL (≈ 32.3 µM).

For the compound `S=C(SSc1cccc2ccccc12)N1CCc2ccccc2C1`, in the data set on Setaria cervi [1], the LC50 worked out at 131 µg/mL (≈ 356 µM). For the same compound, in the data set on Setaria cervi [2], the IC50 came to 32.7 µg/mL (≈ 89 µM) and the MIC was 10.9 µg/mL (≈ 29.7 µM).

In the case of `Cc1ccc(SSC(=S)N2CCCC2)cc1`, in the data set on Setaria cervi [1], the LC50 worked out at 94.3 µg/mL (≈ 350 µM). Besides, in the data set on Setaria cervi [2], the IC50 came to 23.6 µg/mL (≈ 87.5 µM) and the MIC worked out at 7.86 µg/mL (≈ 29.2 µM).

Take `S=C(SSc1ncccn1)N1CCCCC1`: the Activity entry in the data set with Setaria cervi [3], in the data set on Setaria cervi [6], in the data set with Setaria cervi [1] and in the data set with Setaria cervi [7] was “Dose-dependent effect” each time. Moreover, the result with Setaria cervi [10], in the data set on Setaria cervi [4], in the data set with Setaria cervi [5] and in the data set with Setaria cervi [8] was Active. The compound further showed an LC50 in the data set on Setaria cervi [1] of 5.1 µg/mL (≈ 18.8 µM). The selectivity ratio in data set [11] came out at 5. Besides, the IC50 with Setaria cervi [2] turned out to be 4.75 µg/mL (≈ 17.5 µM); with Setaria cervi [9], 4.75 µg/mL (≈ 17.5 µM); with WI-38, 10.6 µg/mL (≈ 39.1 µM). In the data set on Setaria cervi [2], the MIC turned out to be 2.39 µg/mL (≈ 8.81 µM).

The compound `S=C(SSc1ccccn1)N1CCCCC1` registered an LC50 in the data set on Setaria cervi [1] of 97.3 µg/mL (≈ 360 µM). For the same compound, in the data set with Setaria cervi [2], the IC50 worked out at 24.3 µg/mL (≈ 89.9 µM) and the MIC worked out at 8.69 µg/mL (≈ 32.1 µM).

Compound `COc1ccc(SSC(=S)N2CCc3ccccc3C2)cc1` registered an LC50 in the data set with Setaria cervi [1] of 126 µg/mL (≈ 361 µM). Besides, in the data set on Setaria cervi [2], the IC50 was 31.4 µg/mL (≈ 90.4 µM) and the MIC amounted to 10.5 µg/mL (≈ 30.1 µM).

As for `S=C(SSc1cccc2ccccc12)N1CCCC1`, the LC50 with Setaria cervi [1] came out at 90.3 µg/mL (≈ 296 µM). Further, in the data set on Setaria cervi [2], the IC50 was 22.6 µg/mL (≈ 73.9 µM) and the MIC worked out at 7.52 µg/mL (≈ 24.6 µM).

Turning to `S=C(SSc1ncccn1)N1CCOCC1`, the Activity result with Setaria cervi [3], in the data set with Setaria cervi [6], in the data set on Setaria cervi [1] and in the data set with Setaria cervi [7] was “Dose-dependent effect” each time. In addition, the outcome in the data set on Setaria cervi [4], with Setaria cervi [5] and in the data set with Setaria cervi [8] was Active. In the data set on Setaria cervi [1], this compound registered an LC50 of 6.17 µg/mL (≈ 22.6 µM). For the same compound, the IC50 in the data set with Setaria cervi [2] and in the data set with Setaria cervi [9] was 5.5 µg/mL (≈ 20.1 µM) throughout. Further, the MIC with Setaria cervi [2] came to 0.97 µg/mL (≈ 3.55 µM).
